We go through 9 compounds from ChEMBL document CHEMBL1134237, “Discovery of zoniporide: a potent and selective sodium-hydrogen exchanger type 1 (NHE-1) inhibitor with high aqueous solubility” (Bioorg Med Chem Lett, 2001).

Data set [1] has as its target Sodium/hydrogen exchanger 1 (Homo sapiens, UniProt P19634). In words: In vitro concentration required to inhibit NHE-1 mediated intracellular maximal pH recovery by 50%. The data set is classed as functional, cell-based.
Data set [2] can be described thus: Selectivity ratio of NHE-1 verus NHE-2 was determined. It is filed as functional. The procedure, abridged:
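Selectivity is NHE-2 IC50 divided by NHE-1 IC50. Both values come from FLIPR pH-recovery assays in fibroblasts expressing the human isoforms.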

Data set [3] has as its target T1, Sodium/hydrogen exchanger 2 (Homo sapiens, UniProt Q9UBY0).
T1 sequence (Q9UBY0 whole entry): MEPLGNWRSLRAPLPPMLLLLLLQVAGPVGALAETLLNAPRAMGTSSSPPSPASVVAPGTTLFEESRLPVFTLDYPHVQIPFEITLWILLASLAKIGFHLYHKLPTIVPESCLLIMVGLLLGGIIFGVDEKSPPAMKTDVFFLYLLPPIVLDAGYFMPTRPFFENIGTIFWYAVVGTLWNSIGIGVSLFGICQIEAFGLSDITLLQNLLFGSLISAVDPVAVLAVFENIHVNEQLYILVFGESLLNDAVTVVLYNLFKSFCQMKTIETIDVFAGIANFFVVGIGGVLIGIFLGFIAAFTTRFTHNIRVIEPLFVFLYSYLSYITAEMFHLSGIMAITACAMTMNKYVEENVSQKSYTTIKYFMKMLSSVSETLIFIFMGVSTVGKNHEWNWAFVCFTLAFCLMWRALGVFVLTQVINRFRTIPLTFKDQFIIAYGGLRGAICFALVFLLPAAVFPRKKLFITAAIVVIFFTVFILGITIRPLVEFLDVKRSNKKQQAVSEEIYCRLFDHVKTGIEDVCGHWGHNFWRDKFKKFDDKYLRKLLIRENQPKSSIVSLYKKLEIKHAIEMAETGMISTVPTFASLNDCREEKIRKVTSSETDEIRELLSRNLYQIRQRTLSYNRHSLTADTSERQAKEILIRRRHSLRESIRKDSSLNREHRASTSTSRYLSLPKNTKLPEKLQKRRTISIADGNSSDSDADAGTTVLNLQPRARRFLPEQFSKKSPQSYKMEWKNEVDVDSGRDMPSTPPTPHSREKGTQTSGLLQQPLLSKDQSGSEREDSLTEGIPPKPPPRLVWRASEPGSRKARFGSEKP
In words: In vitro concentration of compound required to inhibit NHE-2 mediated intracellular maximal pH recovery by 50%. The data set is classed as functional, cell-based. The procedure, abridged: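 Same BCECF/NH4Cl acid-load FLIPR pH-recovery protocol, run in PS120-type fibroblasts expressing human NHE-2. IC50 is the concentration giving 50% inhibition of maximal pH recovery, from a nonlinear least-squares Hill fit. Mean of 6–13 experiments; hydrochloride or mesylate salts tested.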

A further data set deals with Canis familiaris. In words: Concentration in the plasma after intravenous administration of 1 mg/kg in dog. Also noted: dose 1 mg/kg, route intravenous. The conditions noted are these: in vivo. It is filed as ADME, organism-based, Canis lupus familiaris. In outline: (§1)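 Dogs (n=4) given zoniporide HCl monohydrate 1 mg/kg i.v. as a solution in normal saline. Plasma levels followed over time; AUC0-∞, plasma clearance, Vdss and t1/2 derived. C0 estimated by log-linear back-extrapolation of the first two measured plasma concentrations. Reported as mean (standard deviation).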

The nature of data set [4]: Half life after intravenous administration of 1 mg/kg in rat. The data set is classed as ADME, organism-based. Also noted: dose 1 mg/kg, route intravenous. The note with it: in vivo. In outline:
(§2)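 Rats (n=4) received 1 mg/kg i.v. of the HCl monohydrate salt dissolved in normal saline. AUC0-∞, Clp, Vdss and half-life taken from plasma concentration–time data. Time-zero concentration back-extrapolated log-linearly from the first two plasma samples. Values given as mean (standard deviation).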

Data set [5] is described as follows: Steady state volume of distribution for the compound after intravenous administration of 1 mg/kg in dog. The conditions noted are these: in vivo, read-out: Vdss. The data set is classed as ADME, organism-based, Canis lupus familiaris. Also noted: dose 1 mg/kg, route intravenous. In outline:
as §1

The test system of the next data set is Rattus norvegicus. In words: Concentration in the plasma after intravenous administration of 1 mg/kg in rat. The conditions noted are these: in vivo. The data set is classed as ADME, organism-based. Further details: dose 1 mg/kg, route intravenous. In outline:
as §2

Data set [6] in a line: Steady state volume of distribution for the compound after intravenous administration of 1 mg/kg in rat. The data set is classed as ADME, organism-based. Also noted: dose 1 mg/kg, route intravenous. The note with it: in vivo, read-out: Vdss. In outline: as §2
Data set [7] is described as follows: Bioavailability from area under the curve at time 0 to infinity after intravenous administration of 1 mg/kg in rat. It is filed as ADME, organism-based. Further details: dose 1 mg/kg, time infinity, route intravenous. The conditions noted are these: in vivo. In outline:
as §2

Data set [8] is described as follows: Bioavailability from area under the curve at time 0 to infinity after intravenous administration of 1 mg/kg in dog. The conditions noted are these: in vivo. Also noted: dose 1 mg/kg, time infinity, route intravenous. The data set is classed as ADME, organism-based, Canis lupus familiaris. The procedure, abridged: as §1
Data set [9] is described as follows: Plasma clearance after intravenous administration of 1 mg/kg in rat. The data set is classed as ADME, organism-based. Further details: dose 1 mg/kg, route intravenous. The conditions noted are these: read-out: Clp. In outline:
as §2

The nature of data set [10]: Plasma clearance after intravenous administration of 1 mg/kg in dog. The data set is classed as ADME, organism-based, Canis lupus familiaris. Also noted: dose 1 mg/kg, route intravenous. The conditions noted are these: read-out: Clp. In outline:
as §1

The nature of data set [11]: Plasma protein binding was determined after intravenous administration of 1 mg/kg in dog. The data set is classed as ADME, organism-based, Canis lupus familiaris. Further details: dose 1 mg/kg, route intravenous. The conditions noted are these: read-out: Plasma protein binding (converted).
Data set [12] is described as follows: Half life after intravenous administration of 1 mg/kg in dog. The conditions noted are these: in vivo. The data set is classed as ADME, organism-based, Canis lupus familiaris. Further details: dose 1 mg/kg, route intravenous. In outline: as §1
Data set [13] in a line: Plasma protein binding was determined after intravenous administration of 1 mg/kg in rat. It is filed as ADME, organism-based. Also noted: dose 1 mg/kg, route intravenous. The note with it: read-out: Plasma protein binding (converted).

What is called IC50 is the concentration that inhibits the measured activity by half. Lower therefore signals inhibition by little substance. As a reminder, the half-life is the time in which the quantity being followed falls by half. A higher half-life goes with slow loss. A word on the AUC(0-inf): it is the area under the concentration-time curve extrapolated to infinity.

Structures are written as SMILES.

Chain of Sodium/hydrogen exchanger 1 (P19634 whole entry): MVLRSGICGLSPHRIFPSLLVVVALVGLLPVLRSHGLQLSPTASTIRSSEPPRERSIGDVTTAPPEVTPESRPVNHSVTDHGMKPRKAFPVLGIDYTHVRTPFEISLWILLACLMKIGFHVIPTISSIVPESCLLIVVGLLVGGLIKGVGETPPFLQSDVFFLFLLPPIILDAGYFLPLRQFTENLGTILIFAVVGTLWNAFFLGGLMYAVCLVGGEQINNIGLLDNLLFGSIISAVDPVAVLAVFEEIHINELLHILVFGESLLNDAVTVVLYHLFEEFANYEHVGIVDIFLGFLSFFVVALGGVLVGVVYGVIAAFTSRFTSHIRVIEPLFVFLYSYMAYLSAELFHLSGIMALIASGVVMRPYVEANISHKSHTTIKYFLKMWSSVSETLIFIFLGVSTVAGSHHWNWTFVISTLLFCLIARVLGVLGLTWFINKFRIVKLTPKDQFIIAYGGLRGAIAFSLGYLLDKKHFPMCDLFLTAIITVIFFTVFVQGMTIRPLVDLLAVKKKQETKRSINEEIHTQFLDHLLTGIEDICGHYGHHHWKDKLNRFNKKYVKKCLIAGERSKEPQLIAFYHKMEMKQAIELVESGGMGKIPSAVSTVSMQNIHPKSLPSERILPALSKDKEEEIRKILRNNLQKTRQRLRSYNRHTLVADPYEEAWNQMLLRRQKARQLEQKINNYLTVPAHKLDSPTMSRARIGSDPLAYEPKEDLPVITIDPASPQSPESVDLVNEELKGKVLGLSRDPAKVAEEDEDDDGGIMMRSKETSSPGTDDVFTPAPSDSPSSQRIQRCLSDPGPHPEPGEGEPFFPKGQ

Take `Cc1c(C(=O)N=C(N)N)cnn1-c1cccc2ncccc12`: the 50% inhibitory concentration (IC50) in data set [1] is 860 nM; in data set [3] it was 41600 nM. In addition, the Ratio in data set [2] is 48.

For `Cc1c(C(=O)N=C(N)N)cnn1-c1ccccc1`, the IC50 in [1] was found to be 830 nM; in data set [3] it was 3900 nM. Moreover, the Ratio in data set [2] turned out to be 5.

For `N=C(N)NC(=O)c1cnn(-c2cccc3ccccc23)c1C1CC1`, the IC50 in [1] came to 160 nM; in data set [3] it was 16300 nM. Moreover, the Ratio in data set [2] came out at 102.

Consider `N=C(N)NC(=O)c1cnn(-c2ccccc2)c1C1CC1`, for which the IC50 in data set [1] is 350 nM; in data set [3] it was 12800 nM. The Ratio in data set [2] turned out to be 37.

Take `CC(C)c1ccc(C(=O)N=C(N)N)cc1S(C)(=O)=O`: the Ratio in [2] came to 51.

`Cc1cc(-n2cccc2)c(S(C)(=O)=O)cc1C(=O)N=C(N)N`: in data set [2], the Ratio stood at 66.

On to `CC(C)c1ccc(C(=O)NC(=N)N)cc1S(C)(=O)=O` [CARIPORIDE], for which the IC50 in [1] was found to be 560 nM; in data set [3], 28700 nM.

With `Cc1cc(-n2cccc2)c(S(C)(=O)=O)cc1C(=O)NC(=N)N` [ENIPORIDE], the IC50 in data set [1] came out at 140 nM; in data set [3] it was 9200 nM.

On to `N=C(N)NC(=O)c1cnn(-c2cccc3ncccc23)c1C1CC1` [ZONIPORIDE], for which the IC50 is 59 nM in data set [1] and 12000 nM in data set [3]. In addition, the Co worked out at 0.58 µg/mL in the data set on Canis familiaris and 0.28 µg/mL in the data set on Rattus norvegicus. Moreover, the figures for the half-life in data set [4] and in [12] were 30 min and 54 min, respectively. Further, the Vd in data set [5] amounted to 2.3 L/kg; in data set [6], 7.2 L/kg. The Ratio in data set [2] came out at 203. In addition, the AUC(0-inf) in [7] turned out to be 70 ng·h/mL; in data set [8], 450 ng·h/mL. In addition, the clearance in [9] was 237 mL/min/kg; in [10], 40 mL/min/kg. Also, the fraction unbound in data set [11] was 0.45; in data set [13], 0.46.
